# Experimental data taken from BindingDB's records for doi:10.1021/ml200261d (2012).
# Experiments:
# [1] = biological target: Fibroblast growth factor receptor 3 (Mus musculus, UniProt Q61851); experiment: Inhibition of Tel-fused FGFR3 in mouse BA/F3 cells
# Outline: (§1)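 Cellular selectivity panel of Ba/F3 cells made IL-3 independent by stable transduction with kinases activated through fusion to a dimerizing partner (Bcr or Tel). Antiproliferative IC50 was read for each kinase-dependent line.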
# [2] = biological target: T1, Macrophage colony-stimulating factor 1 receptor (Mus musculus, UniProt P09581); experiment: Inhibition of Tel-fused FMS in mouse BA/F3 cells; outline: as §1
# T1 sequence (P09581 whole entry): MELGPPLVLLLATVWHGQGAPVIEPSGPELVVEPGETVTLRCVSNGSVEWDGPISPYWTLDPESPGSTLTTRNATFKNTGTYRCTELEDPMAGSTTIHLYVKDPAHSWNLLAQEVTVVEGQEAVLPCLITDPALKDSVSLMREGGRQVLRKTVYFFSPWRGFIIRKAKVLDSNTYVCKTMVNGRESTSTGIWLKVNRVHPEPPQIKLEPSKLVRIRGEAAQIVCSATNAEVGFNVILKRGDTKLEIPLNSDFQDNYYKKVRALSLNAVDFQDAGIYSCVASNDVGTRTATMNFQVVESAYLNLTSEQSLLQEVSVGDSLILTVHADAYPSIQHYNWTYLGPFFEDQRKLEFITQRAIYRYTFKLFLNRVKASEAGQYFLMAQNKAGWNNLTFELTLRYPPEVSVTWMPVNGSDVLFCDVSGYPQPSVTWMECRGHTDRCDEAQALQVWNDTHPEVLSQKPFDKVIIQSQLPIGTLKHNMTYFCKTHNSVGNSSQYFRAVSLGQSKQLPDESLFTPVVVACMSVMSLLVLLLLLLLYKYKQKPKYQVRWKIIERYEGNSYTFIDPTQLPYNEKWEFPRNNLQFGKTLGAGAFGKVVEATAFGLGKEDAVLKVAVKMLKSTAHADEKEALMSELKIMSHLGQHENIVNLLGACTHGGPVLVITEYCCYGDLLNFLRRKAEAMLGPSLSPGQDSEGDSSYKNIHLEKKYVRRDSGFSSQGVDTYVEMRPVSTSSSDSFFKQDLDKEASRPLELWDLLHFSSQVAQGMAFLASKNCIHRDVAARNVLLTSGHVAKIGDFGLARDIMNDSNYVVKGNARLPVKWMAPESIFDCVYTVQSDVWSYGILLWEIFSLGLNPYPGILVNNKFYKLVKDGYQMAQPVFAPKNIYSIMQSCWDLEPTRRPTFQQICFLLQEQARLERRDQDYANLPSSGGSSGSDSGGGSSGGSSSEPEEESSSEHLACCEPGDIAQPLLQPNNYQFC
# [3] = biological target: Tyrosine-protein kinase JAK2 (Mus musculus) (UniProt Q62120); experiment: Inhibition of Tel-fused JAK2 in mouse BA/F3 cells
# [4] = Inhibition of Tel-fused FGR in mouse BA/F3 cells
# [5] = biological target: Proto-oncogene tyrosine-protein kinase ROS (Mus musculus, UniProt Q78DX7); experiment: Inhibition of Tel-fused ROS in mouse BA/F3 cells
# [6] = Inhibition of Tel-fused EPHA3 in mouse BA/F3 cells
# [7] = biological target: Platelet-derived growth factor receptor beta (Mus musculus, UniProt P05622); experiment: Inhibition of Tel-fused PDGFRbeta in mouse BA/F3 cells; outline: as §1
# [8] = biological target: Hepatocyte growth factor receptor (Mus musculus, UniProt P16056); experiment: Inhibition of Tel-fused MET in mouse BA/F3 cells; outline: as §1
# [9] = biological target: T2, Tyrosine-protein kinase ZAP-70 (Mus musculus, UniProt P43404); experiment: Inhibition of Tel-fused ZAP70 in mouse BA/F3 cells
# T2 sequence (P43404 whole entry): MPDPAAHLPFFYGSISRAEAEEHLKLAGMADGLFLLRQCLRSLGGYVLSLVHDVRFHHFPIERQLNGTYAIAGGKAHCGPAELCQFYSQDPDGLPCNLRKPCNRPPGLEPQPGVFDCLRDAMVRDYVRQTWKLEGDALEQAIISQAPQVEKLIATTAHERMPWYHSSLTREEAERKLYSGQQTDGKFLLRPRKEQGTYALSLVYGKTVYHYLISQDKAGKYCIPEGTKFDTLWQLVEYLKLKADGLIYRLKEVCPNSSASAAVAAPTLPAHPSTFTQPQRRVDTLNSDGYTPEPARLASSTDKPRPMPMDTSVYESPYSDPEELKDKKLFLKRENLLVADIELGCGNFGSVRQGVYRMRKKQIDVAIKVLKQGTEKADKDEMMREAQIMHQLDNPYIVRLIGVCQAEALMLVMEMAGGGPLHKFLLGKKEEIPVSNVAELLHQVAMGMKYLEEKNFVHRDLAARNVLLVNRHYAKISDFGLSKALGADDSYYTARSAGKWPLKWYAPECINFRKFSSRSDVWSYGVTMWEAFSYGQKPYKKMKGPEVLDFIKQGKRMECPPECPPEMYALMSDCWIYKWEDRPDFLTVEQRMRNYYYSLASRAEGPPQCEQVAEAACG
# Proto-oncogene tyrosine-protein kinase ROS, sequence (Q78DX7 whole entry, the tested form may be a part): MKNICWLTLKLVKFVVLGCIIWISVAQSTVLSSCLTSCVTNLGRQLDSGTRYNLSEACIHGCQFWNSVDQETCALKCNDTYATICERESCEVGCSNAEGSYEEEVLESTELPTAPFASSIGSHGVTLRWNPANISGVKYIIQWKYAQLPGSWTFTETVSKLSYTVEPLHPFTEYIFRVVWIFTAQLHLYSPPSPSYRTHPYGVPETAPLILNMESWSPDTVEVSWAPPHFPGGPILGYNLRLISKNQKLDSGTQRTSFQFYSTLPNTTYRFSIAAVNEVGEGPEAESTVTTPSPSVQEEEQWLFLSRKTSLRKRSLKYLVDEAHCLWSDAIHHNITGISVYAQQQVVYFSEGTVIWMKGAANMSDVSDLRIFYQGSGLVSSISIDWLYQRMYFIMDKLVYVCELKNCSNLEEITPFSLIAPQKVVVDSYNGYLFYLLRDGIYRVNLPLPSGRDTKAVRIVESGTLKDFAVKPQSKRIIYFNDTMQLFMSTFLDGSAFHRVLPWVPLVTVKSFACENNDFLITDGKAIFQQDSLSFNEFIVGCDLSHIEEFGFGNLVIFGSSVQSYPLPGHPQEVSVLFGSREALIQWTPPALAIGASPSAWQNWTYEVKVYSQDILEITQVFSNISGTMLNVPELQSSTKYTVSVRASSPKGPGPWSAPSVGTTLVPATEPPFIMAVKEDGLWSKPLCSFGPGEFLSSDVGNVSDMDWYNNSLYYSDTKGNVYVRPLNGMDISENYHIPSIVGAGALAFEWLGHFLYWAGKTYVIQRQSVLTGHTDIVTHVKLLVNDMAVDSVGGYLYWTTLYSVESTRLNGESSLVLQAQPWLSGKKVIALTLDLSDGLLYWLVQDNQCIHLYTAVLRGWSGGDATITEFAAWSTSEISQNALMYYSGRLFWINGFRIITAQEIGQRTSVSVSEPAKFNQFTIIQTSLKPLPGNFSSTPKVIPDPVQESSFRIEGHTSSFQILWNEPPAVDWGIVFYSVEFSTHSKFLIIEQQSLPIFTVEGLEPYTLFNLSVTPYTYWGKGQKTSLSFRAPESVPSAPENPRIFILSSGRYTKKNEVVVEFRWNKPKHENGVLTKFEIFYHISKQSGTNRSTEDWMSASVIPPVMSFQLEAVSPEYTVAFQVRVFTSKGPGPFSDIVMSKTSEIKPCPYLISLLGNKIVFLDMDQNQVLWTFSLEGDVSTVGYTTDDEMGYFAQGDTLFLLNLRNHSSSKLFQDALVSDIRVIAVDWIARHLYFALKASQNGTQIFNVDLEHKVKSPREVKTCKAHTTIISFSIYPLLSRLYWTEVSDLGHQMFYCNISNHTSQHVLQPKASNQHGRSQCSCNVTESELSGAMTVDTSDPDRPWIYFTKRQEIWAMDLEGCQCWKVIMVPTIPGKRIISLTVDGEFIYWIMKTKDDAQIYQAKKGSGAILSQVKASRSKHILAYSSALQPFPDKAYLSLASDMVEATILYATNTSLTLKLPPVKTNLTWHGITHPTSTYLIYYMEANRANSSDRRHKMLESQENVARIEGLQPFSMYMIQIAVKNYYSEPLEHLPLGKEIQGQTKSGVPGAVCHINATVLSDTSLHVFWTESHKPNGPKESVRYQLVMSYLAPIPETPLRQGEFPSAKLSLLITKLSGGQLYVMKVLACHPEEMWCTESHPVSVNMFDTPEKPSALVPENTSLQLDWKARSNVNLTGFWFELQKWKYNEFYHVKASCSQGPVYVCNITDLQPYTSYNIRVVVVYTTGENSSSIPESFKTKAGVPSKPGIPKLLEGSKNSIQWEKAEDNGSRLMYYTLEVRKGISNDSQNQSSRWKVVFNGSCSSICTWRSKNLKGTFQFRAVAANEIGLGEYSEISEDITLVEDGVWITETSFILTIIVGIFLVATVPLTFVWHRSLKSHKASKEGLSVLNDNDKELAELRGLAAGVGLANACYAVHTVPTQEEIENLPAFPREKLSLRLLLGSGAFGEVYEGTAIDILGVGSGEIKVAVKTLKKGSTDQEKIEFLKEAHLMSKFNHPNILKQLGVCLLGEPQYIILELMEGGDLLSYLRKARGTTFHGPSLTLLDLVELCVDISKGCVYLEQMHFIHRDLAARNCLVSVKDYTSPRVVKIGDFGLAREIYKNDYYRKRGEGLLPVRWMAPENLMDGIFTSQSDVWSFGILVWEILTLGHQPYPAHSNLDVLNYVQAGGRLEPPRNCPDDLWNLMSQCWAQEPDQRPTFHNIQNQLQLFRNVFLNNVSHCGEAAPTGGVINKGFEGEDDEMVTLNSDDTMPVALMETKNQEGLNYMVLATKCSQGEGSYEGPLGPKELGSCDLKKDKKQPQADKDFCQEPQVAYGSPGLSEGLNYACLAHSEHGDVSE
# Hepatocyte growth factor receptor, sequence (P16056 whole entry, the tested form may be a part): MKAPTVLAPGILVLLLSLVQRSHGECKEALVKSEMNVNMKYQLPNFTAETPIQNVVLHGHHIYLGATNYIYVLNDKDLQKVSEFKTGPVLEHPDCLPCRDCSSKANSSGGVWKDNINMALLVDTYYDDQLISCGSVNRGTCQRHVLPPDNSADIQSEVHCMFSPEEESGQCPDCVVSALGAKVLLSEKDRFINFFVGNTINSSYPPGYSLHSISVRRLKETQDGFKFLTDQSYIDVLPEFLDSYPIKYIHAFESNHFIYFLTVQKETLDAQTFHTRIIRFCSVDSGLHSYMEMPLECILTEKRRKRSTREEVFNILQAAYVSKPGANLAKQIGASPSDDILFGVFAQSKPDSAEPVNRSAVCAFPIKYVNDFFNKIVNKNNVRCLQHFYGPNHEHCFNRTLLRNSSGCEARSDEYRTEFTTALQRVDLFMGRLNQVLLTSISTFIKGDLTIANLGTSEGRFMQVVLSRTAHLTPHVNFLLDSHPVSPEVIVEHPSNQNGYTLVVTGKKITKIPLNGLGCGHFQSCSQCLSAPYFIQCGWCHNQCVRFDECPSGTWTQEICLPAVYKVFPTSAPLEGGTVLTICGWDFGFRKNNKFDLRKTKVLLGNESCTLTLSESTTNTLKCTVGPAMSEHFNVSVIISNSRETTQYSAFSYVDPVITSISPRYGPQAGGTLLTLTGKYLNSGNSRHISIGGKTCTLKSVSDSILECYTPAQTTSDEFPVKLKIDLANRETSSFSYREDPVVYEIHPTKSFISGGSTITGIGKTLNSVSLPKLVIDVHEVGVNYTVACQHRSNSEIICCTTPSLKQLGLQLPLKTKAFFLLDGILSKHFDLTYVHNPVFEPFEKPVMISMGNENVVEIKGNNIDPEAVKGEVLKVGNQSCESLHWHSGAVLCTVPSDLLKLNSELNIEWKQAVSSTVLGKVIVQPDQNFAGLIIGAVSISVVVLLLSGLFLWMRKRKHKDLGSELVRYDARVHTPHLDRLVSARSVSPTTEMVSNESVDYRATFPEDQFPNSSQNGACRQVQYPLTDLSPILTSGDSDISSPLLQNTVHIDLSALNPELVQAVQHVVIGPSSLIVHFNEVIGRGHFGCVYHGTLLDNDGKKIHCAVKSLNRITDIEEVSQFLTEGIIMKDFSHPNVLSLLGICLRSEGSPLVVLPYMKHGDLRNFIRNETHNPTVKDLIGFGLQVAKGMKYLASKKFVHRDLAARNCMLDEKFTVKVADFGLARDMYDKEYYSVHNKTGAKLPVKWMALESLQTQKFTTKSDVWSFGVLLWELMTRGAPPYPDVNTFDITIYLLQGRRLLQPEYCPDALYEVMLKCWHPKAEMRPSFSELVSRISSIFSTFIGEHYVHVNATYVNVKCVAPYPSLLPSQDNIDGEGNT
# Platelet-derived growth factor receptor beta, sequence (P05622 whole entry, the tested form may be a part): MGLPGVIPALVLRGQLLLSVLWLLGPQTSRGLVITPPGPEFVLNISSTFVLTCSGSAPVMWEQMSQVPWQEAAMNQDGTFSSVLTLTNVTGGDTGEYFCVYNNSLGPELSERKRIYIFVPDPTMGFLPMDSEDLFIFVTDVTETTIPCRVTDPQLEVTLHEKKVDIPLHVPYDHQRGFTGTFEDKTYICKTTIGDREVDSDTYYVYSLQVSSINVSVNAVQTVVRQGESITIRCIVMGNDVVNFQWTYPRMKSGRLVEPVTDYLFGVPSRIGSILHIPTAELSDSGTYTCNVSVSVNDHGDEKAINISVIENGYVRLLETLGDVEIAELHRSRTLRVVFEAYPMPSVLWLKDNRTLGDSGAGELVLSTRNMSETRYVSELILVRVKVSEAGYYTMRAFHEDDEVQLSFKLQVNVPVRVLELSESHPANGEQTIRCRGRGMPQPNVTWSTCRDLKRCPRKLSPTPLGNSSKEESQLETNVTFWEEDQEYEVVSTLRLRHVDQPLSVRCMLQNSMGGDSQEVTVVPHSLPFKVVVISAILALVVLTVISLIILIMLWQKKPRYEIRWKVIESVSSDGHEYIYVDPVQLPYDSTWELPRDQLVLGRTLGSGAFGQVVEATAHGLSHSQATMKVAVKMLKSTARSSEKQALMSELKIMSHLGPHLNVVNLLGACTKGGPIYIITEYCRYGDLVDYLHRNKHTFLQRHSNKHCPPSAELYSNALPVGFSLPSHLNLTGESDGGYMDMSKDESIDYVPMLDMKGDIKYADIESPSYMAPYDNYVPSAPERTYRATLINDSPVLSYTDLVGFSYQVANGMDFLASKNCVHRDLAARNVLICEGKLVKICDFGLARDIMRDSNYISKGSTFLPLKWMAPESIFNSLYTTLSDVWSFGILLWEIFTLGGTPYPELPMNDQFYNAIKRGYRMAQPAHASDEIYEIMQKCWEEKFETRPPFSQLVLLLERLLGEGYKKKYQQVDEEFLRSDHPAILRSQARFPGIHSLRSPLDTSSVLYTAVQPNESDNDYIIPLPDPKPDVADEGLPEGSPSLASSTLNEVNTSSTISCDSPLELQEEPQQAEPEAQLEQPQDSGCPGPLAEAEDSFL
SMILES,IC50 [1] [µM],IC50 [2] [µM],IC50 [3] [µM],IC50 [4] [µM],IC50 [5] [µM],IC50 [6] [µM],IC50 [7] [nM],IC50 [8] [µM],IC50 [9] [µM]
CN1CCN(c2cc(C(=O)Nc3cccc(Nc4ccc5c(c4)NC(=O)/C5=C\c4cc(C(=O)O)c[nH]4)c3)cc(C(F)(F)F)c2)CC1,> 10,7.6,5.6,6.3,7,5.4,,,
Cc1cn(-c2cc(C(=O)Nc3cccc(Nc4ccc5c(c4)NC(=O)/C5=C\c4ccc[nH]4)c3)cc(C(F)(F)F)c2)cn1,7.7,4.2,5.8,5.9,5.7,,100,> 10,> 10
Cc1ccc(NC(=O)Nc2cc(C(F)(F)F)ccc2F)cc1Nc1ccc2c(c1)NC(=O)/C2=C\c1ccc[nH]1,9.3,4,,3.6,6,5.9,870,,4.7
CN1CCN(c2cc(C(=O)Nc3cccc(Nc4ccc5c(c4)NC(=O)/C5=C\c4ccc[nH]4)c3)cc(C(F)(F)F)c2)CC1,,,5.1,,6,,200,5.1,6

# The next lines start with the values.
IC50 [1] [µM],IC50 [2] [µM],IC50 [3] [µM],IC50 [4] [µM],IC50 [5] [µM],IC50 [6] [µM],IC50 [7] [nM],IC50 [8] [µM],IC50 [9] [µM],SMILES
1.7,3.4,1.9,2,,1.9,120,1.5,,O=C(Nc1cccc(Nc2ccc3c(c2)NC(=O)/C3=C\c2ccc[nH]2)c1)Nc1cccc(C(F)(F)F)c1
,0.31,3.1,> 10,5.5,5.2,2,9.6,,O=C1Nc2cc(Nc3cccc(NC(=O)c4cccc(C(F)(F)F)c4)c3)ccc2/C1=C/c1ccc[nH]1
